Experiments:
[1] = Aqueous solubility; assay type: physicochemical; conditions: read-out: S
Procedure, shortened: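 A 10-mg sample was placed in 0.5 mL water and diluted stepwise up to 10 mL, or until it dissolved. Solubility is reported in mg/mL.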

Homo sapiens = organism: Homo sapiens; assay: Inhibition of human platelet aggregation induced by ADP after 3 min incubation with platelet rich plasma; assay type: functional; conditions: 0.05 h
Procedure, shortened: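 Human platelet-rich plasma was preincubated with drug for 3 min (standard) or 15 min, then aggregation was induced with 5.86 μM ADP. Aggregation at a range of drug concentrations was compared with vehicle-treated controls, and IC50 was taken from dose-response curves. Values are single, duplicate or triplicate (with SD) determinations.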

SMILES | solubility [1] [µg/mL] | IC50 (Homo sapiens) [nM]
CCOC(=O)N1CCC(S(=O)(=O)CCCOc2ccc3[nH]c4nc(O)nc-4cc3c2)CC1 | < 1000 | 650
CCOC(=O)N1CCC(n2nnnc2CCCCOc2ccc3[nH]c4nc(O)nc-4cc3c2)CC1 | < 1000 | 100
CCOC(=O)N1CCC(S(=O)(=O)CCCCOc2ccc3[nH]c4nc(O)nc-4cc3c2)CC1 | < 1000 | 410
CCOC(=O)N1CCC(n2nnnc2CCCOc2ccc3[nH]c4nc(O)nc-4cc3c2)CC1 | < 1000 | 420
Cl.O=S(=O)(CCCOc1ccc2[nH]c3nc(O)nc-3cc2c1)C1CCN(CC2CCCCO2)CC1 (centres undefined) | > 10000 | 34
Cl.O=S(=O)(CCCOc1ccc2[nH]c3nc(O)nc-3cc2c1)C1CCN(CCc2ccccc2)CC1 | < 5000 | 130
Cl.O=S(=O)(CCCOc1ccc2[nH]c3nc(O)nc-3cc2c1)C1CCN(Cc2cccc(C(F)(F)F)c2)CC1 | < 5000 | 38
Cl.O=S(=O)(CCCCOc1ccc2[nH]c3nc(O)nc-3cc2c1)C1CCN(Cc2ccc(F)cc2)CC1 | 2000 | 67
Cl.O=S(=O)(CCCOc1ccc2[nH]c3nc(O)nc-3cc2c1)N1CCN(CCc2ccccc2)CC1 | < 10000 | 1040
Cl.Oc1nc2cc3cc(OCCCCc4nnnn4C4CCN(Cc5ccccc5)CC4)ccc3[nH]c-2n1 | > 5000 | 31
CCC(CC)CN1CCC(n2nnnc2CCCCOc2ccc3[nH]c4nc(O)nc-4cc3c2)CC1.Cl | > 5000 | 12
Cl.Oc1nc2cc3cc(OCCCCc4nnnn4C4CCN(Cc5ccc(F)cc5)CC4)ccc3[nH]c-2n1 | > 5000 | 51
CCCC(CCC)CN1CCC(n2nnnc2CCCOc2ccc3[nH]c4nc(O)nc-4cc3c2)CC1.Cl | 2000 | 82
CC(C)CN1CCC(n2nnnc2CCCCOc2ccc3[nH]c4nc(O)nc-4cc3c2)CC1.Cl | > 10000 | 9
Cl.Oc1nc2cc3cc(OCCCCc4nnnn4C4CCNCC4)ccc3[nH]c-2n1 | 5000 | 5330
Cl.Oc1nc2cc3cc(OCCCc4nnnn4C4CCNCC4)ccc3[nH]c-2n1 | > 20000 | 11600

SMILES | solubility [1] [µg/mL] | IC50 (Homo sapiens) [nM]
CCC(CC)CN1CCC(S(=O)(=O)CCCCOc2ccc3[nH]c4nc(O)nc-4cc3c2)CC1.Cl | 5000 | 21
Cl.Oc1nc2cc3cc(OCCCc4nnnn4C4CCN(CCc5ccccc5)CC4)ccc3[nH]c-2n1 | < 5000 | 83
Cl.O=S(=O)(CCCOc1ccc2[nH]c3nc(O)nc-3cc2c1)C1CCNCC1 | > 10000 | > 66000
Cl.O=S(=O)(CCCCOc1ccc2[nH]c3nc(O)nc-3cc2c1)C1CCNCC1 | > 10000 | 14800
Cl.O=S(=O)(CCCOc1ccc2[nH]c3nc(O)nc-3cc2c1)N1CCN(c2nc3ccccc3o2)CC1 | > 20000 | 2410
Cl.O=S(=O)(CCCOc1ccc2[nH]c3nc(O)nc-3cc2c1)N1CCN(c2nc3ccccc3s2)CC1 | 1000 | 4880
COc1ccc(CN2CCN(S(=O)(=O)CCCOc3ccc4[nH]c5nc(O)nc-5cc4c3)CC2)cc1.Cl | > 20000 | 460
CC(C)CN1CCC(n2nnnc2CCCOc2ccc3[nH]c4nc(O)nc-4cc3c2)CC1.Cl | > 10000 | 9.4
CCCC(CCC)CN1CCC(S(=O)(=O)CCCOc2ccc3[nH]c4nc(O)nc-4cc3c2)CC1.Cl | 1000 | 230
Cl.Oc1nc2cc3cc(OCCCc4nnnn4C4CCN(CC5CCCCO5)CC4)ccc3[nH]c-2n1 (centres undefined) | > 10000 | 71
Cl.O=S(=O)(CCCCOc1ccc2[nH]c3nc(O)nc-3cc2c1)C1CCN(Cc2ccccc2)CC1 | 5000 | 42
CC(C)CN1CCC(S(=O)(=O)CCCOc2ccc3[nH]c4nc(O)nc-4cc3c2)CC1.Cl | > 10000 | 27
Cl.O=S(=O)(CCCOc1ccc2[nH]c3nc(O)nc-3cc2c1)N1CCN(Cc2cccc(C(F)(F)F)c2)CC1 | 2000 | 320
Cl.O=S(=O)(CCCOc1ccc2[nH]c3nc(O)nc-3cc2c1)N1CCNCC1 | > 20000 | 15500
Cl.Cl.O=S(=O)(CCCOc1ccc2[nH]c3nc(O)nc-3cc2c1)N1CCN(Cc2ccc(Cl)cc2)CC1 | > 20000 | 530
O=CN1CCN(S(=O)(=O)CCCOc2ccc3[nH]c4nc(O)nc-4cc3c2)CC1 | < 1000 | 13000

Other lines, results leading:

solubility [1] [µg/mL] | IC50 (Homo sapiens) [nM] | SMILES
2000 | 54 | Cl.O=C(NCCCOc1ccc2[nH]c3nc(O)nc-3cc2c1)N1CCN(CC2CCCCCC2)CC1
2000 | 30 | Cl.O=S(=O)(CCCCOc1ccc2[nH]c3nc(O)nc-3cc2c1)C1CCN(CC2CCCCC2)CC1
700 | 94 | Cl.O=C(NCCCOc1ccc2[nH]c3nc(O)nc-3cc2c1)N1CCN(CC2CCCC2)CC1
3000 | 9 | Cl.Oc1nc2cc3cc(OCCCc4nnnn4C4CCN(CC5CCCC5)CC4)ccc3[nH]c-2n1
1000 | 17 | Cl.Oc1nc2cc3cc(OCCCc4nnnn4C4CCN(CC5CCCCCC5)CC4)ccc3[nH]c-2n1
< 5000 | 48 | Cl.O=S(=O)(CCCOc1ccc2[nH]c3nc(O)nc-3cc2c1)C1CCN(CCC2CCCCC2)CC1
500 | 72 | Cl.O=C(NCCCOc1ccc2[nH]c3nc(O)nc-3cc2c1)N1CCN(CCC2CCCCC2)CC1
> 10000 | 160 | Cl.O=C(NCCCOc1ccc2[nH]c3nc(O)nc-3cc2c1)N1CCN(Cc2cccs2)CC1
> 5000 | 20 | Cl.Oc1nc2cc3cc(OCCCCc4nnnn4C4CCN(CC5CCCCC5)CC4)ccc3[nH]c-2n1
100 | 320 | Cl.O=C(NCCCOc1ccc2[nH]c3nc(O)nc-3cc2c1)N1CCN(c2ncccn2)CC1
> 20000 | 160 | Cl.O=C(NCCCOc1ccc2[nH]c3nc(O)nc-3cc2c1)N1CCN(CC2CCCCO2)CC1 (centres undefined)
250 | 300 | Cl.O=C(NCCCOc1ccc2[nH]c3nc(O)nc-3cc2c1)N1CCN(CCc2ccccc2)CC1
3000 | 280 | Cl.O=C(NCCCOc1ccc2[nH]c3nc(O)nc-3cc2c1)N1CCN(Cc2ccsc2)CC1
> 20000 | 8150 | Cl.O=C(NCCCOc1ccc2[nH]c3nc(O)nc-3cc2c1)N1CCNCC1
< 5000 | 2040 | Cl.O=S(=O)(CCCOc1ccc2[nH]c3nc(O)nc-3cc2c1)N1CCN(CCC2CCCCC2)CC1
500 | 690 | Cl.O=C(NCCCOc1ccc2[nH]c3nc(O)nc-3cc2c1)N1CCN(c2ccccn2)CC1
500 | 130 | CCCC(CCC)CN1CCN(C(=O)NCCCOc2ccc3[nH]c4nc(O)nc-4cc3c2)CC1.Cl
> 20000 | 9860 | Cl.O=C(NCCCOc1ccc2[nH]c3nc(O)nc-3cc2c1)N1CCC(N2CCCCC2)CC1
> 20000 | 180 | CC(C)CN1CCN(C(=O)NCCCOc2ccc3[nH]c4nc(O)nc-4cc3c2)CC1.Cl
200 | 290 | Cl.Cl.O=C(NCCCOc1ccc2[nH]c3nc(O)nc-3cc2c1)N1CCN(Cc2ccc(Cl)cc2)CC1

From ChEMBL document CHEMBL1126868, “Inhibitors of blood platelet cAMP phosphodiesterase. 4. Structural variation of the side-chain terminus of water-soluble 1,3-dihydro-2H-imidazo[4,5-b]quinolin-2-one derivatives” (J Med Chem, 1993)
